Source: ChEMBL document CHEMBL4152228, “Structural-based design, synthesis, and antitumor activity of novel alloxazine analogues with potential selective kinase inhibition” (Eur J Med Chem, 2018)

Assays:
[1] = molecular target: Calcium/calmodulin-dependent protein kinase type 1 (Homo sapiens) (UniProt Q14012); assay: Inhibition of CAMK1 (unknown origin) at 10 uM by [33P]-ATP radiometric assay
In short: (§1)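 Radiometric kinase profiling: purified recombinant kinase (~10–50 nM final) with substrate, assay buffer and compound at 10 µM (control 10% DMSO). Started with 33P-ATP (50 µM stock, 0.8 µCi), run 30 min at ambient temperature, then spotted onto P81 phosphocellulose and washed in 1% phosphoric acid. Scintillation counted, no-substrate blank subtracted, single measurement, result given as % change versus control.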

[2] = molecular target: Calcium/calmodulin-dependent protein kinase type II subunit alpha (Homo sapiens) (UniProt Q9UQM7); assay: Inhibition of CAMK2-alpha (unknown origin) at 10 uM by [33P]-ATP radiometric assay; in short: as §1
[3] = molecular target: Cyclin-dependent kinase 1/Cyclin A1 (Homo sapiens) (UniProt P06493+P78396); assay: Inhibition of CDK1/cyclin A1 (unknown origin) at 10 uM by [33P]-ATP radiometric assay; format: protein-complex assay; in short: as §1
Cyclin-dependent kinase 1/Cyclin A1 (Homo sapiens), sequence (P06493 whole entry, looked up, canonical isoform): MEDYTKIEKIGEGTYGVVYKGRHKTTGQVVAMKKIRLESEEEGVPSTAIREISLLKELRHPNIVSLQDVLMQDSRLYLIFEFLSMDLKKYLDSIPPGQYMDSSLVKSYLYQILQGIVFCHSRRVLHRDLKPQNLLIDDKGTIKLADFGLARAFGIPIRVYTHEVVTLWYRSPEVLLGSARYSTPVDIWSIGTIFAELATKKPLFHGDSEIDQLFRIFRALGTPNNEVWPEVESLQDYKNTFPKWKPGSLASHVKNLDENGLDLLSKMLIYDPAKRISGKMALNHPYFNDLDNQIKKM
Cyclin-dependent kinase 1/Cyclin A1 (Homo sapiens), sequence (P78396 whole entry, looked up, canonical isoform): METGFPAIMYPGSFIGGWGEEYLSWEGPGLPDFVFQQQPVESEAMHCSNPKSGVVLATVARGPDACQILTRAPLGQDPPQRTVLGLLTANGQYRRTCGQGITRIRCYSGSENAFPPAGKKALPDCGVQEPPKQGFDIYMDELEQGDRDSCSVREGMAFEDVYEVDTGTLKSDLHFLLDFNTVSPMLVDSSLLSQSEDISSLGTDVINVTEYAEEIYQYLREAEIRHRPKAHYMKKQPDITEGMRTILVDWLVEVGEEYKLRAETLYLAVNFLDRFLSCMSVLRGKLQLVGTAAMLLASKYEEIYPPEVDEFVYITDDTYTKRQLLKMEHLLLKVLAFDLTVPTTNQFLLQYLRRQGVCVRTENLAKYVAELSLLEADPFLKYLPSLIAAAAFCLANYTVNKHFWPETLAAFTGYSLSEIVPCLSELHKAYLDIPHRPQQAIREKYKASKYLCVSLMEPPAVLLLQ

[4] = molecular target: Casein kinase I isoform alpha (Homo sapiens) (UniProt P48729); assay: Inhibition of CK1alpha1 (unknown origin) at 10 uM by [33P]-ATP radiometric assay; in short: as §1
[5] = molecular target: Mast/stem cell growth factor receptor Kit (Homo sapiens) (UniProt P10721); assay: Inhibition of c-KIT (unknown origin) at 10 uM by [33P]-ATP radiometric assay
Mast/stem cell growth factor receptor Kit (Homo sapiens), sequence (P10721 whole entry): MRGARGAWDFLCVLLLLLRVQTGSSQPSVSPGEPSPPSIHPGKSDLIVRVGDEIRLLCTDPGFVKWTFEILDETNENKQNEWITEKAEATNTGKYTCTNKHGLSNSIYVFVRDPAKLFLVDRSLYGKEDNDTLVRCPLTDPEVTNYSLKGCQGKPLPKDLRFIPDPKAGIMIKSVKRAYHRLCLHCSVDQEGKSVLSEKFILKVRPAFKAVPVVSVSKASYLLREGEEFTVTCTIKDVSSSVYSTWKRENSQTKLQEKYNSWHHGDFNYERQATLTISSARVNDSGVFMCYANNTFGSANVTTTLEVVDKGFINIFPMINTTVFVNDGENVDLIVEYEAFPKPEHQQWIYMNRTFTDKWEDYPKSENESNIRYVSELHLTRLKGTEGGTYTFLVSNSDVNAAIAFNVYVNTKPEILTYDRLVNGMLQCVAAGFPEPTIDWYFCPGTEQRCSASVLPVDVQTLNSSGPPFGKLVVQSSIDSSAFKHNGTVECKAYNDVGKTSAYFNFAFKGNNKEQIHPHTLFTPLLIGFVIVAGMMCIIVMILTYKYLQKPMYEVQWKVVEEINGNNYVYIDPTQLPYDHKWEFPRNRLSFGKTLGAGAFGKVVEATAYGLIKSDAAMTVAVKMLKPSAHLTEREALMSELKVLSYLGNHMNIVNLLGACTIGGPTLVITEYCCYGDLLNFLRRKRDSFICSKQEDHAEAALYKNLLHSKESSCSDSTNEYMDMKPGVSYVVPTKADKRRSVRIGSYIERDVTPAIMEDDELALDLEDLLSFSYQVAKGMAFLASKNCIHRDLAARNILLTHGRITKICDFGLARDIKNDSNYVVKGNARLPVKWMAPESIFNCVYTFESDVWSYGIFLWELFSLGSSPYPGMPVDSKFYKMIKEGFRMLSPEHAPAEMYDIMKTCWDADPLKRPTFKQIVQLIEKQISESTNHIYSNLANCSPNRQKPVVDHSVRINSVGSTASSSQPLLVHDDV
In short: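 Radiometric kinase profiling: purified recombinant kinase (~10–50 nM final) with substrate, assay buffer and compound at 10 µM (control 10% DMSO). Started with 33P-ATP (50 µM stock, 0.8 µCi), run 30 min at ambient temperature, then spotted onto P81 phosphocellulose and washed in 1% phosphoric acid.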

[6] = molecular target: Epidermal growth factor receptor (Homo sapiens) (UniProt P00533); assay: Inhibition of EGFR (unknown origin) at 10 uM by [33P]-ATP radiometric assay; in short: as §1
[7] = molecular target: Mitogen-activated protein kinase 3 (Homo sapiens) (UniProt P27361); assay: Inhibition of ERK1 (unknown origin) at 10 uM by [33P]-ATP radiometric assay; in short: as §1
[8] = molecular target: Fibroblast growth factor receptor 1 (Homo sapiens) (UniProt P11362); assay: Inhibition of FGFR1 (unknown origin) at 10 uM by [33P]-ATP radiometric assay; in short: as §1
Fibroblast growth factor receptor 1 (Homo sapiens), sequence (P11362 22-822 limits assumed): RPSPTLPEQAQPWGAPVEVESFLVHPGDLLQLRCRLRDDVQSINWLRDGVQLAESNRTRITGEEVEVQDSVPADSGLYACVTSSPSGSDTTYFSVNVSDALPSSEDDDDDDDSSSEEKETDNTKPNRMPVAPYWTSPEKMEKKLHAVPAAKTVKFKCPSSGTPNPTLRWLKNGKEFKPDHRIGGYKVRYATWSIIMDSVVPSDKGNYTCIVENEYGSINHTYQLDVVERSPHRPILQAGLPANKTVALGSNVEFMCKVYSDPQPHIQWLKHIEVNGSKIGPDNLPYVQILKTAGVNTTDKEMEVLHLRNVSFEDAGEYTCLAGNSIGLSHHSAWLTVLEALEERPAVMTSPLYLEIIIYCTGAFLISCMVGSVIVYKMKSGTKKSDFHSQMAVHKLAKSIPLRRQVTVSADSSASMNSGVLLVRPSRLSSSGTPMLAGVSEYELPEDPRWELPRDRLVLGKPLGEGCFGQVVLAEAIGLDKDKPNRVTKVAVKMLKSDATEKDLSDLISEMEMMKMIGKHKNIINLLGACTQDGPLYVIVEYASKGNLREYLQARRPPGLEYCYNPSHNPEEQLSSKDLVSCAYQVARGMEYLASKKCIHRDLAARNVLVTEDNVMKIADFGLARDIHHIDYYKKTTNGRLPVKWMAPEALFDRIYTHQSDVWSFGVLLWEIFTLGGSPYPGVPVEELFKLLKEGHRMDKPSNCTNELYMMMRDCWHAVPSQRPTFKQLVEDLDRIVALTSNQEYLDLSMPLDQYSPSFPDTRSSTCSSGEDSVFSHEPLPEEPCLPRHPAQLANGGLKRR

[9] = molecular target: Receptor tyrosine-protein kinase erbB-2 (Homo sapiens) (UniProt P04626); assay: Inhibition of HER2 (unknown origin) at 10 uM by [33P]-ATP radiometric assay; in short: as §1
Receptor tyrosine-protein kinase erbB-2 (Homo sapiens), sequence (P04626 whole entry): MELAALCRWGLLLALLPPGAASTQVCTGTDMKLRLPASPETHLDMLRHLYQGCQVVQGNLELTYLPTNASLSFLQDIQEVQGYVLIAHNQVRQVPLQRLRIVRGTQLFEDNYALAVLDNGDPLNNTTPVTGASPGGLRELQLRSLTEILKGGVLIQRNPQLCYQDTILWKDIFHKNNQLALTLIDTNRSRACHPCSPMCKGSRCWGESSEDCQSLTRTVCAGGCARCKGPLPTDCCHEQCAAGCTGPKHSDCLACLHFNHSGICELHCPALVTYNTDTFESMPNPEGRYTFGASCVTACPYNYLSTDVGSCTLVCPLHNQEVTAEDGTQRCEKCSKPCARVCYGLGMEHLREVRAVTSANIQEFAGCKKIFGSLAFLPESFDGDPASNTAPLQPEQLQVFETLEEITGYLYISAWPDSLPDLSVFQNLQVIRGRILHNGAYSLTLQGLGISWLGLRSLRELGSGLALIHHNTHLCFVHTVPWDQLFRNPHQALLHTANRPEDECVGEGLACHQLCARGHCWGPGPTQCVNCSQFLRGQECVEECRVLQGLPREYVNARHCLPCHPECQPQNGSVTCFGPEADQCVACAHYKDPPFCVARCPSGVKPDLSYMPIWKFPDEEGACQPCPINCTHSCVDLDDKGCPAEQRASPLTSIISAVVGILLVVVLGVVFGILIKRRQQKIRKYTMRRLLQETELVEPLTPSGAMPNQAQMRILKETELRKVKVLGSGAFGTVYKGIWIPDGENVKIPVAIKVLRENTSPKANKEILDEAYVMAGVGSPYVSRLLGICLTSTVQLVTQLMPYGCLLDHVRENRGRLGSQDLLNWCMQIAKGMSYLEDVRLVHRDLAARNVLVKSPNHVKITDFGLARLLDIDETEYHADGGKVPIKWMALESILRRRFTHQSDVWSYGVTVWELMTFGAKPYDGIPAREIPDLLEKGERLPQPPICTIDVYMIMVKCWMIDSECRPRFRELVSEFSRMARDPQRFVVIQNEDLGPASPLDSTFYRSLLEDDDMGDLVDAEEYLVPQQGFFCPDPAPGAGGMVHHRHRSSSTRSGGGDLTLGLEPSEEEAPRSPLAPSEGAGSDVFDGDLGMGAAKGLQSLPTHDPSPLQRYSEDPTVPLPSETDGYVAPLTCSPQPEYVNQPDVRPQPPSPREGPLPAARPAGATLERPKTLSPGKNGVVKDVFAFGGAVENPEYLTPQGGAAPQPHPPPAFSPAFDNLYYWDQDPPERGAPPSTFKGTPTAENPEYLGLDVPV

[10] = molecular target: Mitogen-activated protein kinase 8 (Homo sapiens) (UniProt P45983); assay: Inhibition of JNK1 (unknown origin) at 10 uM by [33P]-ATP radiometric assay; in short: as §1
Mitogen-activated protein kinase 8 (Homo sapiens), sequence (P45983 whole entry): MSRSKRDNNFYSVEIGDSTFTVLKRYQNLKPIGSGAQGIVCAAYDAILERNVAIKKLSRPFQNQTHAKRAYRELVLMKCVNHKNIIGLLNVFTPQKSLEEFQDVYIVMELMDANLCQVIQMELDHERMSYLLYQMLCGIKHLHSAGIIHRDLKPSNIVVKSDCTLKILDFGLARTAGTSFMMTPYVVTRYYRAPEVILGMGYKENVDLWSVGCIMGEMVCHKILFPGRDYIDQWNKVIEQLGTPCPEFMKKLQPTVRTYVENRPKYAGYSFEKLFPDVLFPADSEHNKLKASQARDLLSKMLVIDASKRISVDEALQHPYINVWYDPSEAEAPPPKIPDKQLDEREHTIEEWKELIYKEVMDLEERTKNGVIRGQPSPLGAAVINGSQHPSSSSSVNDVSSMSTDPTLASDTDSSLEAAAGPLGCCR

[11] = molecular target: Hepatocyte growth factor receptor (Homo sapiens) (UniProt P08581); assay: Inhibition of MET (unknown origin) at 10 uM by [33P]-ATP radiometric assay; in short: as §1
[12] = molecular target: Cyclin-dependent kinase 16 (Homo sapiens) (UniProt Q00536); assay: Inhibition of CDK16 (unknown origin) at 10 uM by [33P]-ATP radiometric assay; in short: as §1
Cyclin-dependent kinase 16 (Homo sapiens), sequence (Q00536 whole entry): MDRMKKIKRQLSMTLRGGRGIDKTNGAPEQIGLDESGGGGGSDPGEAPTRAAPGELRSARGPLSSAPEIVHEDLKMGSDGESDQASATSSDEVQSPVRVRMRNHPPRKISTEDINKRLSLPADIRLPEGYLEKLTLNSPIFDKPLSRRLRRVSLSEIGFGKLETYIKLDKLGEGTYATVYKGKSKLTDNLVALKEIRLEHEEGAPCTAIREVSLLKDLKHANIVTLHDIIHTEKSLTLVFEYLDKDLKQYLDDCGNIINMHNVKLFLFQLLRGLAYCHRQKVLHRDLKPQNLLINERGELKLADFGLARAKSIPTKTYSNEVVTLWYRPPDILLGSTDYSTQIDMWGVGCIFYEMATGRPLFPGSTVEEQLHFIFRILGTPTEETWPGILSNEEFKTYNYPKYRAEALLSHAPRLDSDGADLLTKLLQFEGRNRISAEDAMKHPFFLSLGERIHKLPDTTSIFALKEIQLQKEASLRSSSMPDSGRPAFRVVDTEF

[13] = molecular target: Protein kinase C beta type (Homo sapiens) (UniProt P05771); assay: Inhibition of PCK-beta2 (unknown origin) at 10 uM by [33P]-ATP radiometric assay; in short: as §1
MCF7 [14] = assay: Antiproliferative activity against human MCF7 cells after 72 hrs by MTT assay; format: functional, cell-based; settings: MCF7, 72 h
In short: (§2)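 MTT viability assay. Cells grown in RPMI-1640 with 10% heat-inactivated FBS, L-glutamine and 1% penicillin/streptomycin, used within 20 passages. Seeded at 5×10^3 cells/well, left overnight at 37 °C, then exposed to final concentrations of 0.005–50 µM (0.1% DMSO) for up to 72 h. MTT added for 3 h, formazan dissolved in DMSO, absorbance read at 550 nm. IC50 derived relative to untreated controls.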

K562 = assay: Antiproliferative activity against human K562 cells after 72 hrs by MTT assay; format: functional, cell-based; settings: K562, 72 h
A2780 = assay: Antiproliferative activity against human A2780 cells after 72 hrs by MTT assay; format: functional, cell-based; settings: A2780, 72 h; in short: as §2
HCT-116 = assay: Antiproliferative activity against human HCT116 cells after 72 hrs by MTT assay; format: functional, cell-based; settings: HCT-116, 72 h; in short: as §2
[15] = Antiproliferative activity against human WM793B cells after 72 hrs by MTT assay; format: functional, cell-based; in short: as §2
MCF7 [16] = assay: Induction of apoptosis in human MCF7 cells assessed as viable cells at 1 uM after 72 hrs by annexin V-FITC/propidium iodide staining-based flow cytometric method (reference value: 76%); format: functional; settings: MCF7, 72 h, read-out: Activity
MCF7 [17] = assay: Induction of apoptosis in human MCF7 cells assessed as early apoptotic cells at 1 uM after 72 hrs by annexin V-FITC/propidium iodide staining-based flow cytometric method (reference value: 9%); format: functional
MCF7 [18] = assay: Induction of apoptosis in human MCF7 cells assessed as late apoptotic cells at 1 uM after 72 hrs by annexin V-FITC/propidium iodide staining-based flow cytometric method (reference value: 2.6%); format: functional
MCF7 [19] = assay: Induction of apoptosis in human MCF7 cells assessed as necrotic cells at 1 uM after 72 hrs by annexin V-FITC/propidium iodide staining-based flow cytometric method (reference value: 12.6%); format: functional
MCF7 [20] = assay: Induction of apoptosis in human MCF7 cells assessed as viable cells at 5 uM after 72 hrs by annexin V-FITC/propidium iodide staining-based flow cytometric method (reference value: 76%); format: functional; settings: MCF7, 72 h, read-out: Activity
MCF7 [21] = assay: Induction of apoptosis in human MCF7 cells assessed as early apoptotic cells at 5 uM after 72 hrs by annexin V-FITC/propidium iodide staining-based flow cytometric method (reference value: 9%); format: functional
MCF7 [22] = assay: Induction of apoptosis in human MCF7 cells assessed as late apoptotic cells at 5 uM after 72 hrs by annexin V-FITC/propidium iodide staining-based flow cytometric method (reference value: 2.6%); format: functional
MCF7 [23] = assay: Induction of apoptosis in human MCF7 cells assessed as necrotic cells at 5 uM after 72 hrs by annexin V-FITC/propidium iodide staining-based flow cytometric method (reference value: 12.6%); format: functional
MCF7 [24] = assay: Induction of apoptosis in human MCF7 cells assessed as viable cells at 10 uM after 72 hrs by annexin V-FITC/propidium iodide staining-based flow cytometric method (reference value: 76%); format: functional; settings: MCF7, 72 h, read-out: Activity
MCF7 [25] = assay: Induction of apoptosis in human MCF7 cells assessed as early apoptotic cells at 10 uM after 72 hrs by annexin V-FITC/propidium iodide staining-based flow cytometric method (reference value: 9%); format: functional
MCF7 [26] = assay: Induction of apoptosis in human MCF7 cells assessed as late apoptotic cells at 10 uM after 72 hrs by annexin V-FITC/propidium iodide staining-based flow cytometric method (reference value: 2.6%); format: functional
MCF7 [27] = assay: Induction of apoptosis in human MCF7 cells assessed as necrotic cells at 10 uM after 72 hrs by annexin V-FITC/propidium iodide staining-based flow cytometric method (reference value: 12.6%); format: functional
MCF7 [28] = assay: Induction of apoptosis in human MCF7 cells assessed as increase of early apoptotic cells at 1 uM after 72 hrs by annexin V-FITC/propidium iodide staining-based flow cytometric method relative to control; format: functional
MCF7 [29] = assay: Induction of apoptosis in human MCF7 cells assessed as increase of late apoptotic cells at 10 uM after 72 hrs by annexin V-FITC/propidium iodide staining-based flow cytometric method relative to control; format: functional
In short: (§3)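 MCF-7 cells treated 72 h at final 1, 5, 10 µM, then annexin V-FITC/PI stained in pH 7.4 HEPES binding buffer and analysed by flow cytometry. Early or late apoptotic cell fraction expressed as percent change versus vehicle control: (sample − control)/control × 100. Triplicates.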

MCF7 [30] = assay: Induction of apoptosis in human MCF7 cells assessed as increase of early apoptotic cells after 72 hrs by annexin V-FITC/propidium iodide staining-based flow cytometric method; format: functional, cell-based; in short: as §3
MCF7 [31] = assay: Induction of apoptosis in human MCF7 cells assessed as increase of early apoptotic cells at 1 to 10 uM after 72 hrs by annexin V-FITC/propidium iodide staining-based flow cytometric method relative to control; format: functional; in short: as §3
MCF7 [32] = assay: Ratio of increase in late apoptotic cells to early apoptotic cells in human MCF7 cells at 10 uM after 72 hrs by annexin V-FITC/propidium iodide staining-based flow cytometric method; format: functional

Structure (SMILES) | IC50 (MCF7 [14]) [nM] | IC50 (K562) [µM] | IC50 (A2780) [nM] | IC50 (HCT-116) [nM] | IC50 [15] [µM] | viability at 1 µM (MCF7 [16]) [%] | Activity (MCF7 [17]) [%] | Activity (MCF7 [18]) [%] | Activity (MCF7 [19]) [%] | viability at 5 µM (MCF7 [20]) [%] | Activity (MCF7 [21]) [%] | Activity (MCF7 [22]) [%] | Activity (MCF7 [23]) [%] | viability at 10 µM (MCF7 [24]) [%] | Activity (MCF7 [25]) [%] | Activity (MCF7 [26]) [%] | Activity (MCF7 [27]) [%] | other results
O=c1[nH]c(NCc2ccc(CN3CCCCC3)cc2)nc2nc3ccccc3cc12 | 11600 | 9.97 | 10100 | 13000 | 39 | – | – | – | – | – | – | – | – | – | – | – | – | inhibition [1]: 5%; inhibition [2]: 1%; inhibition [3]: 18%; inhibition [4]: -6%; inhibition [5]: 32%; inhibition [6]: -3%; inhibition [7]: -1%; inhibition [8]: -4%; inhibition [9]: 33%; inhibition [10]: -7%; inhibition [11]: 0%; inhibition [12]: -5%; inhibition [13]: 4%
CC(Nc1nc2nc3ccccc3nc2c(=O)[nH]1)c1ccccc1 (configuration not stated) | 160 | > 50 | 340 | 140 | > 50 | 63.4 | 22.1 | 10.5 | 4 | 71.2 | 14.1 | 9.7 | 5.1 | 45.8 | 14.4 | 32 | 7.9 | fold change (FC) (MCF7 [28]): >2; fold change (FC) (MCF7 [29]): 13
O=c1[nH]c(NCc2ccc(CN3CCOCC3)cc2)nc2nc3ccc(Cl)cc3nc12 | 200 | > 50 | 190 | 310 | 40.1 | 82.6 | 11.2 | 3.2 | 2.9 | 74.1 | 14 | 7.8 | 4 | 58 | 19.3 | 16.4 | 6.3 | Activity (MCF7 [30]): Dose-dependent effect; fold change (FC) (MCF7 [31]): 2; Ratio (MCF7 [32]): 7
